Paper PMC10938134 (International Journal for Parasitology: Drugs and Drug …, 2024)

Key:
[1] = test system: bloodstream stage of Trypanosoma brucei brucei; test: Viability assay for T. brucei brucei; type: cell-based; settings: 24 h
[2] = test system: redox biosensor hGrx1-roGFP2 in bloodstream T. b. brucei; test: Redox reporter assay for T. brucei brucei; type: cell-based, Trypanosoma brucei brucei; settings: compound at its EC50 for 1 h; p < 0.001 compared to DMSO-treated parasites
Outline: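 Exponential-phase bloodstream parasites expressing the redox biosensor were exposed for 1 h to the test compound, with 1% v/v DMSO as vehicle and untreated cells as minimum. Diamide at 500 μM for 20 min gave maximum oxidation. Samples were then incubated for 20 min with 1 mM DTT. Flow cytometry gave % biosensor oxidation relative to these maximum and minimum conditions.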

[3] = Trypanosoma brucei, bloodstream parasites, 24 h incubation, compounds tested at 5 μM

N=C(N)c1ccc(N=NNc2ccc(C(=N)N)cc2)cc1 [Ber, Berenil, reference compound]
EC50 ([1]; bloodstream T. b. brucei, concentration-response curves): 0.43 ± 0.07 µM

OC[C@H]1O[C@@H]([Se]Cc2ccc3ccccc3n2)[C@H](O)[C@@H](O)[C@@H]1O [compound 11, Quinolin-2-ylmethyl 1-seleno-β-D-glucopyranoside]
EC50 ([1]; Trypanosoma brucei): ~5 µM
viability at 5 µM ([1]; Trypanosoma brucei): 57.5 ± 3.8%

CC(=O)OC[C@H]1O[C@@H]([Se]Cc2ccc3ccccc3n2)[C@H](OC(C)=O)[C@@H](OC(C)=O)[C@@H]1OC(C)=O [compound 12, Quinolin-2-ylmethyl 2,3,4,6-tetra-O-acetyl-1-seleno-β-D-glucopyranoside]
significant oxidation of the redox biosensor (in words) [2]: Except for the quinolino Se-glycoside 12

COc1ccc2c(C[Se][C@@H]3O[C@H](CO)[C@@H](O)[C@H](O)[C@H]3O)cc(=O)oc2c1 [compound 13, 7-Methoxycoumarin-4-ylmethyl 1-seleno-β-D-glucopyranoside]
viability at 5 µM [1, 3]: 57.3 ± 0.4%

COc1ccc2c(C[Se][C@@H]3O[C@H](CO)[C@H](O)[C@H](O)[C@H]3O)cc(=O)oc2c1 [compound 14, 7-Methoxycoumarin-4-ylmethyl 1-seleno-β-D-galactopyranoside]
viability at 5 µM [1, 3]: ≤ 50%
